Measured values gathered from unrelated publications.
Compare with care: the assays were run in different laboratories.
Cell line: MV4-11
Read-out: cell growth or viability

COc1cc2nccc(Oc3ccc(NC(=O)C4(C(=O)Nc5ccc(F)cc5)CC4)cc3)c2cc1OC — IC50 (trypan blue; 72 h): 12 nM
CCNc1ccnc(Nc2cccc(-c3cccnc3)c2)n1 — EC50 (ATP luminescence; 72 h): 35 nM
CN1CCN(C(=O)[C@H](CCCN[C@@H]2C[C@H]2c2ccc(F)cc2)NC(=O)c2ccc(-n3ccnn3)cc2)CC1 — EC50 (resazurin; 96 h): 4.2 nM
O=C(NC1CCC1)c1ccc2nc(-c3cccc(NS(=O)(=O)NCCN4CCCCC4)c3)cn2c1 — IC50 (ATP luminescence; 72 h): 4200 nM
CC[C@@H](C)[C@H](N)C(=O)N1Cc2ccccc2C1 — IC50 (ATP luminescence; 24 h): 1150 nM
Cc1cc2c(cc1N1C(=O)c3cccc4c(CCCO)ccc(c34)C1=O)n(C)c(=O)n2C (racemic) — GI50 (resazurin): 2630 nM
c1cc(Nc2nccc(NC3CCCCC3)n2)cc(-n2ccnc2)c1 — EC50 (ATP luminescence; 72 h): 58 nM
Cc1ccc(NC(=O)NCc2ccc3c(c2)CN(C2CCC(=O)NC2=O)C3=O)cc1Cl (stereo not drawn) — EC50 (ATP luminescence): 0.026 nM
CC(C)[C@H](N)C(=O)N1CCC[C@H]1B(O)O — IC50 (ATP luminescence; 48 h): 78 nM
NNCCc1ccccc1 — EC50 (resazurin; 96 h): > 2000 nM
CC(C)Nc1ccnc(Nc2ccc(-c3ccccc3)cc2)n1 — EC50 (ATP luminescence; 72 h): 11900 nM
COc1cc(-c2ncn(/C=C\C(=O)OC(C)C)n2)cc(C(F)(F)F)c1 — IC50 (72 h): 28 nM
C#CCN(C)Cc1ccccc1 — EC50 (resazurin; 96 h): > 2000 nM
c1cncc(Nc2nccc(NC3CCCCC3)n2)c1 — EC50 (ATP luminescence; 72 h): > 7000 nM
CC(C)C[C@H](NC(=O)[C@H](Cc1ccccc1)NC(=O)c1cnccn1)B(O)O — IC50 (ATP luminescence): 3.9 nM
